PvdQ inh: P. aeruginosa PvdQ acylase inhibition; purified PvdQ acylase, fluorescence plate reader; inhibition, % at 10 µM; 340,000 tested, 0.063% active; AID 488965; in the data active = inhibition above about 30%, passing the limit was not always enough; inconclusive = no clear call, values can overlap the other calls;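 also: 0% = vehicle neutral wells and 100% = reference inhibitor wells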
PDI inh: PDI (human) enzyme inhibition; PDI insulin aggregation turbidity, A650, 90 min; inhibition, % at 10 µM; P07237; 350,000 tested, 0.052% active;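 active = mean inhibition across replicates of 30% or more, whatever share of single replicates reach that level; inconclusive = mean inhibition below 30% while every single replicate reaches 30%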
Target sequence (P07237 whole entry, looked up): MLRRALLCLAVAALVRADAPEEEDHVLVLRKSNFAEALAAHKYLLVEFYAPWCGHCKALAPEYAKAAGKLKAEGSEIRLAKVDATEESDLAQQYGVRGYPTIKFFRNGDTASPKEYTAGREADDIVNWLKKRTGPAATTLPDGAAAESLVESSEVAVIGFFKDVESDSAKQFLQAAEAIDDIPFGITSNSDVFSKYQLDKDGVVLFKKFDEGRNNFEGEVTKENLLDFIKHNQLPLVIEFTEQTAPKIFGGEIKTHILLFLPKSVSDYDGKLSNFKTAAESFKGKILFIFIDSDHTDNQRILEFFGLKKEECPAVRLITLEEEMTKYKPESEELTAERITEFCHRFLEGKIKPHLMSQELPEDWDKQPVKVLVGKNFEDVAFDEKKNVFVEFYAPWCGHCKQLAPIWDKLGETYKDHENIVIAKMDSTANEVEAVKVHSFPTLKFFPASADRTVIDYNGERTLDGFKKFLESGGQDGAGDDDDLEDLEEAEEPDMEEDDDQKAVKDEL
ERp5 block: inhibitors of human ERp5; Q15084; ERp5 insulin aggregation, absorbance 650 nm, 90 min; inhibition, % at 9.99 µM; 350,000 tested, 0.05% active;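 active = mean replicate inhibition above about 25%, with every replicate also reaching it, limit read from the data, passing the limit was not always enough; inconclusive = only one of those two criteria met; inactive = neither criterion met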
Env fusion inh: HIV envelope-mediated fusion inhibition. inhibition, % at 12.3 µM. 360,000 tested, 1.1% active. HeLa-JRFL Env/CEM21 cell fusion, luciferase;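 active = mean replicate inhibition score of at least 50 and every replicate individually at or above 50; inconclusive = only one of the two criteria met; inactive = mean below 50 and not all replicates reaching 50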;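 also: 0% = plate neutral controls and 100% = maraviroc near 300 nM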
FN deposit inh: fibronectin deposition inhibition. AH1F fibroblasts, Alexa488-fibronectin deposition fluorescence, overnight. 350,000 tested, 0.086% active. inhibition, % at 12.6 µM;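 active = mean inhibition across replicates of 30% or more, regardless of how many single replicates reach that level; inconclusive = mean under 30% yet at least half of replicates reach 30%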;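 also: positive control wells lacked labelled fibronectin entirely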
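Assay system: AH1F fibroblasts assembling fluorescent fibronectin matrix; Amount: 10000 AH1F cells per well; Buffer or medium: DMEM, 2% serum; Probe or stimulus: Alexa488-fibronectin, 24 nM final in well; Doses: single compound dose, delivered by pin transfer; Incubation: 1 h adhesion, overnight exposure; Measured by: fluorescence 485/525 nm; Read-out: fibronectin deposition inhibition.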
rRNA inh HTS: inhibitors of bacterial rRNA selective over humanized ribosomes | E. coli WT GFP vs humanized-ribosome RFP mutants, fluorescence, 24 h; stronger effect = lower value; DMSO median 0, no signal -100 | 350,000 tested, 1.6% active | GFP signal change (wild-type ribosome), % (no concentration beside the values);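 active = significant combined selectivity score with lowered wild-type GFP, culture density cut under 30%, mutant RFP and density less affected; inactive = any of these conditions unmet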
AID977621: growth inhibition of wild-type GFP E. coli, dose response, H69 mutant RFP, cherry-pick; shares compounds with rRNA inh HTS; E. coli wild-type GFP strain growth, fluorescence, 24 h; 1,900 tested, under 10 active; activity change, negative = inhibition at 50 µM; AID 977621;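 active = Wild-type ribosome reporter drop at least double the humanized mutant ribosome reporter drop, growth loss under a set limit; inconclusive = no clear call, values can overlap the other calls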;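 also: wild-type GFP and H69 mutant RFP strains grown together 50/50 in each well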
AID977628: E. coli growth inhibition, wild-type GFP versus h24 humanized RFP strain, dose response, h24 mutant RFP vs wild-type GFP, cherry-pick. shares compounds with rRNA inh HTS. E. coli WT GFP strain growth, fluorescence, 24 h. activity change, negative = inhibition at 50 µM. 1,900 tested, under 10 active;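 active = compound lowering the normal-ribosome reporter at least twice as much as the humanized-ribosome reporter, growth loss under a set limit; inconclusive = no clear call, values can overlap the other calls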;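 also: wild-type GFP and h24 humanized RFP strains co-cultured 1 to 1 per well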
An asterisk follows results filed as active; ? = inconclusive; nt = not tested or not shown; [ ] = another dose, or the depositor's remark. Rows were chosen to be rich in hits. Some 2.2% of all compounds tested hit in one or more screens of this group.

SMILES | PvdQ inh | PDI inh | ERp5 block | Env fusion inh | FN deposit inh | rRNA inh HTS | AID977621 | AID977628
COCC#Cc1cnc2c(c1)C(=O)N([C@H](C)CO)C[C@@H](C)[C@H](CN(C)Cc1ccc3c(c1)OCO3)O2 | nt | nt | -2 | -2[16.7 µM] | -11 | 5 | nt | nt
COc1ccc(-c2ccc3c(c2)O[C@@H](CN(C)C(C)=O)[C@@H](C)CN([C@@H](C)CO)S3(=O)=O)cc1 | nt | nt | 2 | 3[16.7 µM] | -3 | -5 | nt | nt
CC(=O)Nc1ccc(S(=O)(=O)N2CCN(CCCOc3ccccc3Cl)CC2)cc1 | -12 | 0 | nt | -27 | 5 | nt | nt | nt
COc1ccc(C(=O)N2C[C@H]3[C@@H](c4ccccc42)[C@@H](CO)N3Cc2ccc(Cl)cc2)cc1 | nt | nt | 3 | nt | nt | -51* | nt | ?
C=C(C)n1c(=O)n(Cc2ccc(C)cc2)c2ccccc21 | -13 | -6 | -1 | 13 | -3 | -15 | nt | nt
O=C(Nc1cc(S(=O)(=O)N2CCCCC2)ccc1N1CCCCC1)C1CC1 | 12 | -18 | 4 | 15 | -12 | -20* | -6.5 | -5.6
COc1ccc(CNc2cc([N+](=O)[O-])ccc2OC)cc1 | -1 | 2 | -6 | nt | nt | -21* | -6.4 | nt
CCOC(=O)c1cnc2ccccc2c1NCc1ccco1 | -15 | -1 | -1 | -4 | 6 | -29* | nt | -10
Cc1cccc(-c2ccc([C@H]3[C@@H](CO)N4CCCCN(S(=O)(=O)c5ccccc5C)C[C@@H]34)cc2)c1 | nt | nt | -2 | nt | nt | 2 | -3.9 | -3
CCOC(=O)N1CCN(C(=O)COc2cccc3c2CCN(CC)C3=O)CC1 | 4 | -5 | 3 | 16 | 8 | 10 | nt | nt
Cc1ccsc1C(=O)C1CCCN(Cc2cc(F)ccc2-n2cccn2)C1 (stereo unspecified) | 10 | -3 | 4 | 18 | -15 | -33* | -13 | -14
COc1ccc(/C=C/C(=O)O)cc1S(=O)(=O)NCc1ccco1 | 11 | 3 | 3 | 3 | 7 | 14 | nt | nt
Cc1nn2c(C)c(C(=O)Nc3ccccc3)cnc2c1-c1ccccc1 | -16 | 1 | -3 | -5 | 5 | -32* | 8.6 | -3.7
COc1ccc(-c2c(C(F)(F)F)nn(C)c2NC(=O)c2cccnc2)cc1 | 3 | -2 | 1 | -8 | 1 | -9 | nt | nt
COC(=O)C[C@H]1CC[C@H]2[C@@H](COc3ccc(NC(=O)c4cc(F)cc(F)c4)cc3C(=O)N2C)O1 | nt | nt | nt | -2[16.7 µM] | -4 | 6 | nt | nt
CO[C@@H]1CN(C)C(=O)c2ccc(NS(C)(=O)=O)cc2OC[C@@H](C)N(CC2CCCCC2)C[C@H]1C | nt | nt | nt | -3[16.7 µM] | -1 | -2 | nt | nt
O=c1[nH]nc(SCc2ccccc2)n1C1CC2C=CC1C2 (stereo unspecified) | 4 | 1 | 1 | 7 | -22 | -35* | -23 | ?
CCNC(=O)C[C@H]1CC[C@H]2[C@@H](COC[C@@H](O)CN2C(=O)C2CCOCC2)O1 | nt | nt | -2 | -11[16.7 µM] | 0 | -5 | nt | nt
CN(C)C(=O)C1C2NC(=S)N(c3cccc(Cl)c3)C1(C)Oc1ccc(Cl)cc12 (stereo unspecified) | -1 | -5 | 6 | 12 | nt | -22* | -2.2 | nt
O=C(Nc1nccs1)C1CCN(S(=O)(=O)c2cccs2)CC1 | -8 | 6 | 2 | 12 | 2 | 8 | nt | nt
CC(C)OC(=O)c1sc2nc(-c3ccccc3)ccc2c1N | -16 | -1 | 2 | nt | nt | -26* | 0.58 | ?
Cc1ccc(NC(=O)c2cccs2)cc1[N+](=O)[O-] | 0 | -3 | -4 | -10 | nt | -28* | -1.9 | nt

Screens (PubChem BioAssay)
